Experimental data published in article PMC11842550 (Scientific Reports, 2025).
“Also recorded” adds a separate entry of the source. Read-outs that look alike come from different tables or passages of the source. Bridges are numbered along the chain shown (N, C = ends). Where no end group is shown, it is not given here.

What was measured:
[1] = test system: cystic form of Borrelia; assay: Inhibition of conversion of cystic form into spirochetal form; format: cell-based, Borrelia garinii (strain SKT-7.1); details: for recovery of cystic Borrelia and transformation into the spirochetal form: peptides 1.66 µM for 16 h
In short: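 Cysts formed by 1:1 dilution of early-log culture in serum-free BSK-II, 2 weeks at 15 °C. 2 × 10^3 cysts exposed 16 h to test compound (two-fold series, 3.33–0.05 µM) in serum-free BSK-II, then pelleted and compound removed. Regrown 15 days at 33 °C in serum-containing BSK-II. Counted by flow cytometry; % inhibition vs PBS control; doxycycline 50 nM control.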

[2] = test system: Borrelia; assay: Dot blot binding of individual phage clones to Borrelia; design: species or system Borrelia garinii (strain SKT-7.1); details: spirochetes fixed on PVDF membrane, anti-M13 antibody
In short: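 2 µl Borrelia (PBS, OD600 1.2) are spotted on activated PVDF, air-dried, fixed with 4% paraformaldehyde for 10 min, dried overnight and blocked for 1 h. Individual phage clones from the third panning (10^11) are added for 1 h with shaking. After PBS-0.05% Tween washes, anti-M13 pIII mAb (1:1000) then IRDye […] anti-mouse (1:15000) are applied, 1 h each. Read at 800 nm. No-phage negative control.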

[3] = test system: spirochetal form of Borrelia; format: cell-based, Borrelia garinii (strain SKT-7.1); details: 5 days, 33 °C; for viability of Borrelia (spirochetal form): peptide 1.67 µM, triplicate; for inhibition of the spiral form of Borrelia: 0.41 µM
In short: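 Early-log Borrelia (BSK-II with 6% rabbit serum, 33 °C, about 2 weeks) are counted by flow cytometry. 2 × 10^3 cells go into 200 µl fresh BSK-II with test peptide at 6.67, 3.33, 1.67 or 0 µM, 33 °C for 5 days, then are recounted by flow cytometry. Percent inhibition is relative to 0 µM. Follow-up runs use 0.83, 0.41, 0.20 and 0.10 µM. Doxycycline (50 µM–5 nM) is the positive control.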

[4] = test system: brain microvascular endothelial cells (BMECs); assay: Cell-ELISA binding to endothelial cells; details: 2 µg peptide, fixed BMEC monolayer, triplicate
In short: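 BMEC monolayers in 96 wells are washed with PBS and fixed in 4% paraformaldehyde for 10 min, then blocked. They are incubated with 2 µg His-tagged test peptide and washed with PBS-T. Bound peptide is detected with HisProbe-HRP (1:1000, 1 h, room temperature) and TMB (25 min), stopped with 2 M H2SO4, read at 450 nm. Triplicates. Negative controls omit cells or peptide.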

[5] = test system: Borrelia; assay: ELISA binding of Bor peptides to Borrelia; design: species or system Borrelia garinii (strain SKT-7.1); details: for affinity to spirochetal form, cystic form and trypsin-shaved Borrelia (ELISA): 2 µg/well
In short: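 Paraformaldehyde-fixed early-log Borrelia in microtiter wells are incubated 1 h with His-tagged test peptide, 2 µg/well for screening. Two-fold dilutions from 2.6 µM to 86 nM are used for concentration dependence, with the peptide-omitted background subtracted. Detection: five PBS-T washes, HisProbe-HRP (1:1000, 0.5% BSA, 1 h, room temperature), TMB 25 min, 2 M H2SO4 stop, 450 nm. Triplicates. Negative controls omit Borrelia or peptide.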

[6] = test system: HEK293T cells; assay: Cell toxicity, XTT assay; format: cell-based; details: 3.33 µM, 24 h, six replicates
In short: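 HEK293T cells are grown in high-glucose DMEM with 2 mM L-glutamine and 5% FBS (37 °C, 5% CO2) to 70% confluence. They get test peptide at 3.33 or 0 µM for 24 h. XTT reagent is added for 3 h and read at 450 nm. Controls are PBS (negative) and 0.1% Triton X. Six replicates. Metabolic activity is blank-subtracted sample ×100 over blank-subtracted PBS control.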

[7] = test system: BBB model (BMECs, cell line D3); format: in vitro ADME; details: 1 µg/ml Cy5.5 labelled, luminal to abluminal
In short: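 D3 BMECs (5 × 10^5) are seeded on collagen-I-coated transwell inserts (1 µm pores) in complete endothelial medium. Barrier is confirmed by TEER and dextran. Cy5.5-NHS-labelled truncated OspA fragments (beta sheets 10–11 or 12–16), angiopep-2-Cy5.5 or CF770 dextran go luminally at 1 µg/ml, 37 °C. Abluminal fluorescence (650/705 nm; 770/797 nm) is read at 1, 2 and 3 h and converted by standard curves.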

[8] = test system: spirochetal form of Borrelia as well as biofilm; details: compared to antibiotics; cited from earlier work
[9] = test system: bacterial cell wall; details: cited from earlier work

Compound: C[C@H]1c2cccc(O)c2C(=O)C2=C(O)[C@]3(O)C(=O)C(C(N)=O)=C(O)[C@@H](N(C)C)[C@@H]3[C@@H](O)[C@@H]21 [doxycycline, reference compound]
- inhibition of transformation and recovery of cysts into the spirochetal form ([1]; 0.05 µM for 16 h): did not inhibit

Compound: ACGYSSFNRCGGGS (disulfide 2-10 (inferred)) [Ph.Bor-16]
- binding of phage clone to Borrelia in dot blot [2]: best binders

Compound: ACHNETQKMCGGGS (disulfide 2-10 (inferred)) [Ph.Bor-9]
- binding of phage clone to Borrelia in dot blot [2]: best binders

Compound: ACHNTPHHLCGGGS (disulfide 2-10 (inferred)) [Ph.Bor-23]
- binding of phage clone to Borrelia in dot blot [2]: best binders

Compound: ACHNTSARVCGGGS (disulfide 2-10 (inferred)) [Ph.Bor-29]
- binding of phage clone to Borrelia in dot blot [2]: best binders

Compound: ACLKLGEKWCGGGS (disulfide 2-10 (inferred)) [Ph.Bor-1]
- binding of phage clone to Borrelia in dot blot [2]: best binders

Compound: ACNVRTCHDCGGGS (disulfide (positions not given here)) [Ph.Bor-24]
- binding of phage clone to Borrelia in dot blot [2]: best binders

Compound: ACPRGIGLQCGGGS (disulfide 2-10 (inferred)) [Ph.Bor-26]
- binding of phage clone to Borrelia in dot blot [2]: best binders

Compound: ACQPRNLNNCGGGS (disulfide 2-10 (inferred)) [Ph.Bor-18]
- binding of phage clone to Borrelia in dot blot [2]: best binders

Compound: ACRGATPMSCGGGS (disulfide 2-10 (inferred)) [Ph.Bor-8]
- binding of phage clone to Borrelia in dot blot [2]: best binders

Compound: ACTPSFSKICGGGS (disulfide 2-10 (inferred)) [Ph.Bor-11]
- binding of phage clone to Borrelia in dot blot [2]: best binders

Compound: MRGSHHHHHHGSNEKGETSEKTIVRANGTRLEYTDIKSDGIEGRVDGGGGSDDDDKMACGYSSFNRCGGGS (disulfide 59-67 (inferred)) [Bor-16]
- viability of Borrelia (spirochetal form) [3]: < 50%
- recovery of cystic Borrelia and transformation into the spirochetal form [1]: significantly reduced
- binding to brain microvascular endothelial cells (cell-ELISA) [4]: bind endothelial cells

Compound: MRGSHHHHHHGSNEKGETSEKTIVRANGTRLEYTDIKSDGIEGRVDGGGGSDDDDKMACPRGIGLQCGGGS (disulfide 59-67 (inferred)) [Bor-26]
- viability of Borrelia (spirochetal form) [3]: < 50%
- recovery of cystic Borrelia and transformation into the spirochetal form [1]: significantly reduced
- binding to brain microvascular endothelial cells (cell-ELISA) [4]: bind endothelial cells

Compound: MRGSHHHHHHGSNEKGETSEKTIVRANGTRLEYTDIKSDGIEGRVDGGGGSDDDDKMACQPRNLNNCGGGS (disulfide 59-67 (inferred)) [Bor-18]
- inhibition of the spiral form of Borrelia [3]: more than 50%
- viability of Borrelia (spirochetal form) [3]: < 50%
- affinity to spirochetal form, cystic form and trypsin-shaved Borrelia (ELISA) [5]: showed affinity for all three forms
- Absorbance450 in ELISA, binding to Borrelia ([5]; peptide 0.08 µM, early log phase Borrelia, negative control subtracted): 0.8
- binding to Borrelia in ELISA compared with other peptides ([5]; peptide 0.16 µM, early log phase Borrelia): significantly higher; also recorded: showed binding affinity
- binding to brain microvascular endothelial cells (cell-ELISA) [4]: bind endothelial cells

Compound: MRGSHHHHHHGSNEKGETSEKTIVRANGTRLEYTDIKSDGIEGRVDGGGGSDDDDKMACTPSFSKICGGGS (disulfide 59-67 (inferred)) [Bor-11]
- inhibition of the spiral form of Borrelia [3]: more than 50%
- viability of Borrelia (spirochetal form) [3]: < 50%
- growth inhibition of cystic form ([1]; 0.41 µM, 16 h exposure, t-test p < 0.05): inhibiting growth significantly
- recovery of cystic Borrelia and transformation into the spirochetal form [1]: significantly reduced
- affinity to spirochetal form, cystic form and trypsin-shaved Borrelia (ELISA) [5]: showed affinity for all three forms
- effect on cell metabolic activity (XTT) [6]: no adverse effects
- binding to brain microvascular endothelial cells (cell-ELISA) [4]: bind endothelial cells

Compound: NEKGETSEKTIVRANGTRLEYTDIKSDG [O-BBB]
- borreliacidal effect on spirochetal form ([3]; 6.67 µM): no borreliacidal effect
- affinity to Borrelia (ELISA) ([5]; 2 µg peptide per well, fixed Borrelia, HisProbe-HRP, 450 nm, triplicate): no affinity for Borrelia
- effect on cell metabolic activity (XTT) [6]: no adverse effects
- binding to brain microvascular endothelial cells (cell-ELISA) [4]: bind endothelial cells
- crossing of BBB model compared with angiopep-2 ([7]; 2nd hr): comparable to that of angiopep-2
- crossing of BBB model compared with angiopep-2 ([7]; 3rd hr): significantly higher than that of angiopep-2

Compound: melittin
- effect on the spirochetal form of Borrelia as well as biofilm [8]: significant effect
- time to destabilise the bacterial cell wall [9]: roughly 75 min
